Reference: PMC10092897 (Chemistry (Weinheim an Der Bergstrasse, Germany), 2022)
Read-outs that look alike come from different tables or passages of the source. Blank lines part the entries; values can stand above or below the compound they belong to.

Tests used:
CYP199A4 [1] = molecular target: T1, CYP199A4 (Rhodopseudomonas palustris, UniProt Q2IU02); test: Dissociation constant determination by UV-vis binding titration
T1 sequence (Q2IU02 1-410): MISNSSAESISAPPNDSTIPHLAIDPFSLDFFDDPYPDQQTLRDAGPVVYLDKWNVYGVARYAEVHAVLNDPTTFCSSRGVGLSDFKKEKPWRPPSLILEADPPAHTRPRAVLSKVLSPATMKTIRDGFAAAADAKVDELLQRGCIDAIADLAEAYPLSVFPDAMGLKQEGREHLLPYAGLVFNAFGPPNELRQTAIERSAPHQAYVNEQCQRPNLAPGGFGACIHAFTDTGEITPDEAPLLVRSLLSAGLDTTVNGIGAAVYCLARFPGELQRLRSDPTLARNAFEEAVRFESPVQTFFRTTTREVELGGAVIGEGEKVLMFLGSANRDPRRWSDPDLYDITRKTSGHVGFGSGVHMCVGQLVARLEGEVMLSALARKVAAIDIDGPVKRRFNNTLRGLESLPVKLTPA
In short: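 UV-vis titration at 30 °C: enzyme diluted to 0.5–2.0 μM in 50 mM Tris, pH 7.4. Substrate was added from 1, 10 or 100 mM stocks in ethanol or DMSO. Soret peak-to-trough absorbance difference was recorded over 700–250 nm. Kd came from fitting ΔA against total substrate concentration to the tight-binding quadratic equation.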

CYP199A4 [2] = molecular target: T1, CYP199A4; test: Spin state determination by UV-vis spectroscopy; assay type: binding; details: WT CYP199A4, 50 mM Tris, pH 7.4
CYP199A4 [3] = molecular target: T1, CYP199A4; test: In vitro NADH turnover assay and metabolite analysis; assay type: biochemical; details: for PFR (product formation rate): WT CYP199A4 0.5 μM, 50 mM Tris, pH 7.4
CYP199A4 [4] = molecular target: T1, CYP199A4; details: WT CYP199A4; cited from earlier work
CYP199A4 [5] = molecular target: T1, CYP199A4; details: WT CYP199A4, cited from earlier work
CYP199A4 [6] = molecular target: T1, CYP199A4; details: WT CYP199A4, cited from earlier work; remark: listed apart in the source
F298V mutant of CYP199A4 [7] = test: Spin state determination by UV-vis spectroscopy, F298V mutant; assay type: binding, Rhodopseudomonas palustris
In short: (§1)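 Mutant was produced and purified as for WT. UV-vis spectra of the substrate-treated enzyme were recorded at 30 °C. The percentage low-to-high-spin shift of the ferric heme was estimated to about ±5%.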

F298V mutant of CYP199A4 [8] = test: In vitro NADH turnover assay and metabolite analysis, F298V mutant; assay type: biochemical, Rhodopseudomonas palustris
In short: (§2)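 Mutant was expressed and purified as for WT, with glycerol removed by gel filtration. NADH was added to ~320 μM, then substrate at 1 mM final. NADH oxidation was followed at A340 (ε 6.22 mM⁻¹cm⁻¹). Values are mean ± S.D., n ≥ 3.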

F182L mutant of CYP199A4 [9] = test: Spin state determination by UV-vis spectroscopy, F182L variant; assay type: binding, Rhodopseudomonas palustris
In short: as §1

F182L mutant of CYP199A4 [10] = test: In vitro NADH turnover assay and metabolite analysis, F182L mutant; assay type: biochemical, Rhodopseudomonas palustris
In short: as §2

SMILES: O=C(O)c1ccc(C2CCCCC2)cc1 [4‐cyclohexylBA, 4‐cyclohexylbenzoic acid]
- Kd (CYP199A4 [4]): 0.45 ± 0.05 µM
- HS [%] (CYP199A4 [5]): ≥95%
- Coupling (CYP199A4 [6]): 33±2%
- NADH oxidation rate (CYP199A4 [6]): 169 ± 11 min⁻¹
- PFR (product formation rate) (CYP199A4 [6]): 52 ± 6 min⁻¹
- Product selectivity: 4-(1-hydroxycyclohexyl)benzoic acid (benzylic hydroxylation) (CYP199A4 [3]; WT CYP199A4): 24%
- High-spin species (F298V mutant of CYP199A4 [7]): ≥ 85%
- Coupling efficiency (F298V mutant of CYP199A4 [8]; F298V mutant): 31±9%
- NADH oxidation rate (F298V mutant of CYP199A4 [8]; F298V mutant): 162 ± 55 min⁻¹
- Product selectivity: 4-(1-hydroxycyclohexyl)benzoic acid (benzylic hydroxylation) (F298V mutant of CYP199A4 [8]; F298V variant): 34%
- High-spin species (F182L mutant of CYP199A4 [9]): 90%

SMILES: COc1ccc(C(=O)O)cc1 [4‐methoxyBA, 4‐methoxybenzoic acid]
- HS [%] (CYP199A4 [5]; ref 8c): ≥95%
- Coupling (CYP199A4 [6]; ref 8c): 91±10%
- NADH oxidation rate (CYP199A4 [6]; ref 8c): 1340 ± 30 min⁻¹
- PFR (product formation rate) (CYP199A4 [6]; ref 8c): 1220 ± 120 min⁻¹

SMILES: O=C(O)c1ccc(-c2ccccc2)cc1 [4‐phenylBA, 4‐phenylbenzoic acid]
- Kd (CYP199A4 [4]): 1.7 ± 0.1 µM
- HS [%] (CYP199A4 [5]): 90%
- NADH oxidation rate (CYP199A4 [6]): 902 ± 34 min⁻¹
- Coupling efficiency (F182L mutant of CYP199A4 [10]): 30%
- NADH oxidation rate (F182L mutant of CYP199A4 [10]): 75 ± 0.3 min⁻¹
- Proportion of 4-(3′-hydroxyphenyl)benzoic acid among metabolites (F182L mutant of CYP199A4 [10]; RT 16.2 min): 9%
- High-spin species (F298V mutant of CYP199A4 [7]): ≥ 85%
- NADH oxidation rate (F298V mutant of CYP199A4 [8]; F298V mutant): 1030 ± 90 min⁻¹
- Oxidation by the F298V mutant (in words) (F298V mutant of CYP199A4 [8]; F298V mutant): unable to oxidise
- High-spin species (F182L mutant of CYP199A4 [9]): ~10%

SMILES: CC(C)(C)c1ccc(C(=O)O)cc1 [4‐tert‐butylBA, 4‐tert‐butylbenzoic acid]
- Kd (CYP199A4 [4]): 39 ± 2 µM
- HS [%] (CYP199A4 [5]): ≥95%
- Coupling (CYP199A4 [6]): 100±13%
- NADH oxidation rate (CYP199A4 [6]): 227 ± 4 min⁻¹
- PFR (product formation rate) (CYP199A4 [6]): 227 ± 32 min⁻¹

Results, then the compound that gave them:

- Kd (CYP199A4 [1]): 0.6 ± 0.1 µM
- HS [%] (shift from low-spin to high-spin ferric heme) (CYP199A4 [2]): ≥95%
- HS [%] (shift from low-spin to high-spin ferric heme) (CYP199A4 [2]; listed as 4‐(3′‐Methoxyphenyl)benzoic acid): ≥ 95%
SMILES: COc1cccc(-c2ccc(C(=O)O)cc2)c1 [4‐(3′‐methoxyphenyl)BA, 4‐(3′‐methoxyphenyl)benzoic acid]

- Kd (CYP199A4 [1]): 100 ± 10 µM
- Coupling (percentage of NADH utilised for formation of oxidation products) (CYP199A4 [3]; WT CYP199A4): ≤ 1%
- HS [%] (shift from low-spin to high-spin ferric heme) (CYP199A4 [2]): ~10%
SMILES: COc1ccc(-c2ccc(C(=O)O)cc2)cc1 [4‐(4′‐methoxyphenyl)BA, 4‐(4′‐methoxyphenyl)benzoic acid]

- Kd (CYP199A4 [1]): 2.3 ± 0.4 µM
- HS [%] (shift from low-spin to high-spin ferric heme) (CYP199A4 [2]): type II^[c]
- HS [%] (shift from low-spin to high-spin ferric heme) (CYP199A4 [2]; listed as 4‐benzoylbenzoic acid): type II
SMILES: O=C(O)c1ccc(C(=O)c2ccccc2)cc1 [4‐benzoylBA, 4‐benzoylbenzoic acid]

- Kd (CYP199A4 [1]): 5.2 ± 0.25 µM
- Coupling (percentage of NADH utilised for formation of oxidation products) (CYP199A4 [3]; WT CYP199A4): 95±11%
- PFR (product formation rate) (CYP199A4 [3]): 522 ± 61 min⁻¹
- PFR (product formation rate) (CYP199A4 [3]; listed as 4‐Benzylbenzoic acid): 522 min⁻¹
- HS [%] (shift from low-spin to high-spin ferric heme) (CYP199A4 [2]): 90%
SMILES: O=C(O)c1ccc(Cc2ccccc2)cc1 [4‐benzylBA, 4‐benzylbenzoic acid]
